Data published in ChEMBL document CHEMBL1151850, “Triterpenoid saponins from Dianthus versicolor” (J Nat Prod, 2009).

How the values were obtained:
HFL1 = assay: Cytotoxicity against human HFL1 cells after 24 hrs by MTT assay; type: cell-based; details: HFL1, 24 h
How it was run: (§1)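 Grown in DMEM with 10% fetal calf serum, 2 mM L-glutamine and penicillin/streptomycin at 37 °C, 5% CO2. 10^4 cells/well adhered 24 h before serial dilutions were added (DMSO stock diluted in medium, final DMSO <1%), in parallel triplicate wells. After 24 h exposure, MTT added for 4 h. Formazan dissolved in DMSO; viability read as absorbance at 570 nm.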

[1] = Cytotoxicity against human EVC304 cells after 24 hrs by MTT assay; type: cell-based; details: EVC304, 24 h
How it was run: (§2)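 Cells kept at 37 °C, 5% CO2 in RPMI-1640 with 10% fetal calf serum, subcultured twice weekly. Plated at 10^4 cells/well and allowed to adhere 24 h. Serial dilutions added from DMSO stock diluted in RPMI-1640, final DMSO below 1%, triplicate wells. After 24 h, MTT added for 4 h. Formazan dissolved in DMSO, absorbance read at 570 nm.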

[2] = Cytotoxicity against human BGC803 cells after 24 hrs by MTT assay; type: functional, cell-based; details: BGC803, 24 h; how it was run: as §2
MCF7 = assay: Cytotoxicity against human MCF7 cells after 24 hrs by MTT assay; type: functional, cell-based; details: MCF7, 24 h; how it was run: as §1
HepG2 = assay: Cytotoxicity against human HepG2 cells after 24 hrs by MTT assay; type: functional, cell-based; details: HepG2, 24 h; how it was run: as §1

| SMILES | IC50 (HFL1) | IC50 [1] | IC50 [2] | IC50 (MCF7) | IC50 (HepG2) |
| --- | --- | --- | --- | --- | --- |
| CC1(C)CC[C@]2(C(=O)O[C@@H]3O[C@H](CO[C@@H]4O[C@H](COC(=O)C[C@@](C)(O)CC(=O)O)[C@@H](O)[C@H](O)[C@H]4O[C@@H]4O[C@H](CO)[C@@H](O)[C@H](O)[C@H]4O)[C@@H](O)[C@H](O)[C@H]3O)[C@H](O)C[C@]3(C)C(=CC[C@@H]4[C@@]5(C)CC[C@H](O)[C@@](C)(C(=O)O[C@@H]6O[C@H](CO)[C@@H](O)[C@H](O)[C@H]6O)[C@@H]5CC[C@]43C)[C@@H]2C1 [DIANVERSICOSIDE A] | 2.8 µM | 8.4 µM | 6.2 µM | > 10 µM | > 10 µM |
| CC1(C)CC[C@]2(C(=O)O[C@@H]3O[C@H](CO[C@@H]4O[C@H](COC(=O)C[C@@](C)(O)CC(=O)O)[C@@H](O)[C@H](O)[C@H]4O[C@@H]4O[C@H](CO)[C@@H](O)[C@H](O)[C@H]4O)[C@@H](O)[C@H](O[C@@H]4O[C@H](CO)[C@@H](O)[C@H](O)[C@H]4O)[C@H]3O)[C@H](O)C[C@]3(C)C(=CC[C@@H]4[C@@]5(C)CC[C@H](O)[C@@](C)(C(=O)O)[C@@H]5CC[C@]43C)[C@@H]2C1 [DIANVERSICOSIDE B] | 3.1 µM | 7.7 µM | 5.7 µM | > 10 µM | > 10 µM |
| CC1(C)CC[C@]2(C(=O)O[C@@H]3O[C@H](CO[C@@H]4O[C@H](COC(=O)C[C@@](C)(O)CC(=O)O)[C@@H](O)[C@H](O)[C@H]4O[C@@H]4O[C@H](CO)[C@@H](O)[C@H](O)[C@H]4O)[C@@H](O)[C@H](O[C@@H]4O[C@H](CO)[C@@H](O)[C@H](O)[C@H]4O)[C@H]3O)CC[C@]3(C)C(=CC[C@@H]4[C@@]5(C)CC[C@H](O)[C@@](C)(C(=O)O)[C@@H]5CC[C@]43C)[C@@H]2C1 [DIANVERSICOSIDE D] | 3.4 µM | 3.9 µM | 2.9 µM | > 10 µM | > 10 µM |
| CC1(C)CC[C@]2(C(=O)O[C@@H]3O[C@H](CO[C@@H]4O[C@H](CO)[C@@H](O)[C@H](O)[C@H]4O[C@@H]4O[C@H](CO)[C@@H](O)[C@H](O)[C@H]4O)[C@@H](O)[C@H](O[C@@H]4O[C@H](CO)[C@@H](O)[C@H](O)[C@H]4O)[C@H]3O)[C@H](O)C[C@]3(C)C(=CC[C@@H]4[C@@]5(C)CC[C@H](O)[C@@](C)(C(=O)O[C@@H]6O[C@H](CO)[C@@H](O)[C@H](O)[C@H]6O)[C@@H]5CC[C@]43C)[C@@H]2C1 [DIANVERSICOSIDE E] | 3.5 µM | 9.1 µM | 7.4 µM | > 10 µM | > 10 µM |
| CC1(C)CC[C@]2(C(=O)O[C@@H]3O[C@H](CO[C@@H]4O[C@H](CO)[C@@H](O)[C@H](O)[C@H]4O[C@@H]4O[C@H](CO)[C@@H](O)[C@H](O)[C@H]4O)[C@@H](O)[C@H](O)[C@H]3O)[C@H](O)C[C@]3(C)C(=CC[C@@H]4[C@@]5(C)CC[C@H](O)[C@@](C)(C(=O)O[C@@H]6O[C@H](CO)[C@@H](O)[C@H](O)[C@H]6O)[C@@H]5CC[C@]43C)[C@@H]2C1 [DIANVERSICOSIDE F] | 4.4 µM | 9.6 µM | 9.7 µM | > 10 µM | > 10 µM |
| CC1(C)CC[C@]2(C(=O)O[C@@H]3O[C@H](CO[C@@H]4O[C@H](CO)[C@@H](O)[C@H](O)[C@H]4O[C@@H]4O[C@H](CO)[C@@H](O)[C@H](O)[C@H]4O)[C@@H](O)[C@H](O[C@@H]4O[C@H](CO)[C@@H](O)[C@H](O)[C@H]4O)[C@H]3O)CC[C@]3(C)C(=CC[C@@H]4[C@@]5(C)CC[C@H](O[C@@H]6OC[C@H](O)[C@H](O)[C@H]6O)[C@@](C)(C(=O)O)[C@@H]5CC[C@]43C)[C@@H]2C1 [DIANVERSICOSIDE G] | 3.3 µM | 6.2 µM | 6.8 µM | > 10 µM | > 10 µM |
| CC1(C)CC[C@]2(C(=O)O[C@@H]3O[C@H](CO[C@@H]4O[C@H](CO)[C@@H](O)[C@H](O)[C@H]4O[C@@H]4O[C@H](CO)[C@@H](O)[C@H](O)[C@H]4O)[C@@H](O)[C@H](O[C@@H]4O[C@H](CO)[C@@H](O)[C@H](O)[C@H]4O)[C@H]3O)CC[C@]3(C)C(=CC[C@@H]4[C@@]5(C)CC[C@H](O)[C@@](C)(C(=O)O)[C@@H]5CC[C@]43C)[C@@H]2C1 [VACCAROID A] | 7.8 µM | 4.1 µM | 5.3 µM | > 10 µM | > 10 µM |
| CC1(C)CC[C@]2(C(=O)O)CC[C@]3(C)C(=CC[C@@H]4[C@@]5(C)CC[C@H](O)[C@@](C)(C(=O)O[C@@H]6O[C@H](CO[C@@H]7O[C@H](CO)[C@@H](O)[C@H](O)[C@H]7O[C@@H]7O[C@H](CO)[C@@H](O)[C@H](O)[C@H]7O)[C@@H](O)[C@H](O[C@@H]7O[C@H](CO)[C@@H](O)[C@H](O)[C@H]7O)[C@H]6O)[C@@H]5CC[C@]43C)[C@@H]2C1 [VACCAROID C] | 3.8 µM | 8.7 µM | 9.4 µM | > 10 µM | > 10 µM |
